SMILES strings stand for the structures. pIC50: −log10 of the molar value.

The target of one experiment is GABA-A receptor; anion channel. Briefly: Inhibition of [3H]flunitrazepam binding to benzodiazepine receptor in bovine brain membrane. The class given is cell membranes, Bos taurus. The procedure, abridged: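 Bovine brain membranes (0.4-0.5 mg protein) incubated in triplicate with 0.6 nM [3H]flunitrazepam, 90 min at 0 °C, 50 mM Tris-HCl; compounds in EtOH unless noted. Rapid GF/B filtration, buffer wash, scintillation counting; nonspecific binding with 10 μM diazepam. IC50 from log-probit plots, mean ± SEM of seven determinations.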
For the compound `COc1cccc(-n2nc3c(c2C)c(=O)oc2ccccc23)c1`, the pIC50 (as a rule, the IC50 on a negative log10 scale, so that one unit is a factor of ten) was 5.30. Same read-out and setting: with `Cc1nn(-c2ccc(N)cc2)c2c1c(=O)oc1ccccc12` the figure was 5.89. The compound `Cc1nn(-c2ccccc2N)c2c1c(=O)oc1ccccc12` gave a negative logarithm of the IC50 (pIC50) of 6.20. Compound `O=c1oc2ccccc2c2c1c(-c1ccccc1)nn2-c1ccccc1` had a pIC50 of 4.80. For `Cc1nn(-c2cccc(Cl)c2)c2c1c(=O)oc1ccccc12`, the negative-log IC50 (pIC50) is 7.05.

Turning to `Cc1c2c(=O)oc3ccccc3c2nn1-c1ccccc1`, the negative logarithm of the IC50 (pIC50) was 5.51. On the same count and under the same terms, with `Cc1nn(-c2ccccc2Cl)c2c1c(=O)oc1ccccc12` the figure was 4.80. Same read-out and setting: with `Cc1nn(-c2cccc([N+](=O)[O-])c2)c2c1c(=O)oc1ccccc12` the figure was 6.49.

For `Cc1nn(-c2cccc(N)c2)c2c1c(=O)oc1ccccc12`, the pIC50 was 5.47. Still for that read-out and setting: with `Cc1cccc(-n2nc3c(c2C)c(=O)oc2ccccc23)c1` the figure was 5.52. The same measure, in the same setting: with `Cc1cc(C)cc(-n2nc(C)c3c(=O)oc4ccccc4c32)c1` the figure was 7.19; with `CNC1=Nc2ccc(Cl)cc2C(c2ccccc2)=[N+]([O-])C1` [CHLORDIAZEPOXIDE], 6.10; with `Cc1nn(-c2ccc([N+](=O)[O-])cc2)c2c1c(=O)oc1ccccc12`, 6.00. For the compound `Cc1nn(-c2ccc(Cl)cc2)c2c1c(=O)oc1ccccc12`, the pIC50 is 6.12. Still for that read-out and setting: with `Cc1ccc(-n2nc(C)c3c(=O)oc4ccccc4c32)cc1` the figure was 5.70.

As to `Cc1nn(-c2ccccc2[N+](=O)[O-])c2c1c(=O)oc1ccccc12`, the negative logarithm of the IC50 (pIC50) is 4.37. As for `COc1ccccc1-n1nc(C)c2c(=O)oc3ccccc3c21`, the pIC50 was 5.10. On the same count and under the same terms, with `Cc1nn(-c2ccccc2)c2c1c(=O)oc1ccccc12` the figure was 6.52; with `COc1ccc(-n2nc(C)c3c(=O)oc4ccccc4c32)cc1`, 6.15; with `Cc1nn(-c2cccc(Br)c2)c2c1c(=O)oc1ccccc12`, 7.00. Same read-out and setting: with `CN1C(=O)CN=C(c2ccccc2)c2cc(Cl)ccc21` [DIAZEPAM] the figure was 7.60; with `Cc1ccccc1-n1nc(C)c2c(=O)oc3ccccc3c21`, 4.52. `COc1cccc(-n2nc(C)c3c(=O)oc4ccccc4c32)c1`: the pIC50 is 6.12. On the same count and under the same terms, with `Cc1cccc(-n2nc(C)c3c(=O)oc4ccccc4c32)c1` the figure was 6.55; with `Cc1c2c(=O)oc3ccccc3c2nn1-c1cccc(Br)c1`, 4.60.

A further experiment is filed under the species Bos taurus. Briefly: Percentage inhibition of [3H]flunitrazepam binding to benzodiazepine receptor of bovine brain membrane at 34 uM. The procedure, abridged: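 Specific [3H]flunitrazepam binding (0.6 nM) to bovine brain membranes, 90 min at 0 °C in 50 mM Tris-HCl, triplicate incubations; test compound at 34 μM, EtOH vehicle unless noted. Filtration through GF/B, scintillation counting; 10 μM diazepam defines nonspecific binding. Percent inhibition as mean ± SEM of five determinations.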
As to `O=c1oc2ccccc2c2c1c(-c1ccccc1)nn2-c1ccccc1`, the inhibition – broadly, how much of the control response was suppressed – is 34%.

In turn, `Cc1nn(-c2ccccc2Cl)c2c1c(=O)oc1ccccc12` registered an inhibition of 34%.

For the origin of these results see ChEMBL document CHEMBL1124214, “Synthesis, binding studies, and structure-activity relationships of 1-aryl-and 2-aryl[1]benzopyranopyrazol-4-ones, central benzodiazepine receptor ligands” (J Med Chem, 1988).
